PubChem BioAssay
Records with an inconclusive call do not appear.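 The calls were made as follows, unless noted: active = growth inhibition above 25% in both replicates, a cutoff set 3 SD above the mean; inconclusive = above 25% in only one replicate; inactive = the rest.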

Legend:
[1] = S. cerevisiae growth inhibition in permissive medium (OD615), pilot counter-assay for S. cerevisiae lifespan shortening project, permissive growth control (AID 705); conditions: OD615, 24 h, at 10 µM, stronger effect = higher value
Summary of the method: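 assay system = Saccharomyces cerevisiae strain carrying genetically modified DeaD replicative-lifespan system | medium = SC raffinose/galactose permissive medium | dosing = 10 µM single dose, 0.25% DMSO | schedule = 24 h compound exposure at 30 °C after 4 h pre-growth | measured by = OD at 615 nm | read-out basis = growth inhibition from lowered OD615 after 24 h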

[2] = S. cerevisiae growth inhibition in restrictive medium, OD615, pilot screen, restrictive growth control, yeast lifespan reduction project (AID 706;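 active = growth inhibition above a set limit, 3 SD over mean compound inhibition, in both replicates, cut at about 43% in these data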;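 also: modified DeaD lifespan yeast strain shifted to restrictive glucose medium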); conditions: OD615, 48 h, at 10 µM, stronger effect = higher value
Summary of the method: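 Buffer or medium: CSMM-D glucose medium. Material: genetically modified Saccharomyces cerevisiae, DeaD replicative lifespan assay strain. Times: 48 h compound exposure at 30 °C. Measured by: optical density at 615 nm.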

[3] = doxorubicin toxicity protection in MRP-1 cells – H69AR cells, CellTiter-Glo, duplicate, MRP-1 activator project, pilot screen (AID 807;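 active = viability increase at or above a cutoff of the median across tested compounds plus 3 SD, cut at about 8.5% in these data, passing the limit was not always enough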;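 also: compound pretreatment 18-22 h then 72 h combined with doxorubicin; 0% = doxorubicin alone and 100% = vehicle without doxorubicin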); conditions: H69AR viability with doxorubicin, CellTiter-Glo luminescence; at 10 µM; stronger effect = higher value
[4] = viability of HCT116 without oncogenic beta-catenin – human colon tumor cells, pilot screen (AID 823;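 active = cell viability at or below a set limit in both duplicate runs, the limit being the all-compound median minus 4 SD, cut at about 23% in these data, passing the limit was not always enough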;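 also: 0% = wells killed by 20 µM Hyamine and 100% = untreated DMSO cell wells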); conditions: HCT116 beta-catenin knockout viability, CellTiter-Glo, 60 h; at 10 µM; stronger effect = lower value
[5] = viability of PTEN-null HCT116 cells – cell-based, HCT116 clonal line, CellTiter-Glo, pilot screen (AID 824;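 active = viability at or below 27.92% in each of two runs, the all-compound median minus 4 SD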;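 also: 0% = 20 µM Hyamine control and 100% = vehicle cell control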); conditions: HCT116 PTEN-deleted viability, 60 h, at 10 µM, stronger effect = lower value
[6] = RAM pathway blockade in budding yeast – dse1pr::URA3 reporter, 5-FOA selection, pilot screen (AID 869;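 active = inhibition over a set limit, the all-compound mean plus 3 SD, in both replicate runs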;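 also: 0% = DMSO wells with no growth and 100% = 10 µM 1-NA-PP1 with full growth; RAM network block rescues cells from 5-FOA so hits raise OD615 growth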); conditions: S. cerevisiae dse1pr::URA3 5-FOA growth, OD615, 2 d; at 10 µM; stronger effect = higher value; strain carries analog-sensitive mutant Cbk1 kinase
[7] = RAM signaling pathway blockade in yeast – S. cerevisiae, Pdr1DBD-CYC8 efflux-inhibited sensitized strain, primary screen (AID 1298;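 active = RAM network inhibition above 8.4% in each of two replicates, 3 SD over the compound average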;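 also: 0% = DMSO untreated cells without growth and 100% = 10 µM 1-NA-PP1 full growth; higher means more yeast growth rescued from 5-FOA killing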); conditions: S. cerevisiae cbk1-as DSE1-URA3 strain, 5-FOA growth OD615, 2 d; at 50 µM; stronger effect = higher value

CCCC(=O)C1C(=O)CC(C)(C)C(c2cc(C)no2)C1=O (stereo not drawn)
inactive: growth inhibition [1] -22.4% | growth inhibition [2] -12.9% | viability increase [3] 0.5% | viability [4] 103% | viability [5] 98.7% | inhibition [6] -0.1% | RAM network inhibition [7] -1.09%

COc1ccc(Br)cc1S(=O)(=O)N(CC(=O)N1CCOCC1)c1ccccc1
inactive: growth inhibition [1] -2.82% | growth inhibition [2] -7.74% | viability increase [3] -2.08% | viability [4] 98.1% | viability [5] 98.6% | inhibition [6] 2.6% | RAM network inhibition [7] 3.62%

CC1Cc2nc(SCC(=O)NCc3ccco3)n(Cc3ccccc3)c(=O)c2S1 (stereo not drawn)
inactive: growth inhibition [1] -6.15% | growth inhibition [2] -15.7% | viability increase [3] -6.41% | viability [4] 91.1% | viability [5] 87.3% | inhibition [6] 3.45% | RAM network inhibition [7] 3.84%

CCn1c(SCC(=O)N2CCN(c3ccccc3)CC2)nc2c(c1=O)SC(C)C2 (stereo not drawn)
inactive: growth inhibition [1] -13.4% | growth inhibition [2] -10.2% | viability increase [3] -2.66% | viability [4] 88.5% | viability [5] 78.4% | inhibition [6] 1.4% | RAM network inhibition [7] 2.11%

CC12CCC(C(=O)N3CCCc4ccccc43)(CC1=O)C2(C)C (stereo not drawn)
inactive: growth inhibition [1] -15% | growth inhibition [2] -2.7% | viability increase [3] -0.39% | viability [4] 83.6% | viability [5] 87.6% | inhibition [6] 0.94% | RAM network inhibition [7] 0.93%

CCSc1nc2c([nH]c3ccccc32)c(=O)n1C
inactive: growth inhibition [1] -14.2% | growth inhibition [2] -9.45% | viability increase [3] -4.7% | viability [4] 105% | viability [5] 100% | inhibition [6] 3.67% | RAM network inhibition [7] 0.53%

CC1(C)CC(=O)C2=C(C1)OC(N)=C(C#N)C21CCN(Cc2ccccc2)CC1
inactive: growth inhibition [1] -19.9% | growth inhibition [2] -21.6% | viability increase [3] -3.46% | viability [4] 97.7% | viability [5] 97.6% | inhibition [6] 2.13% | RAM network inhibition [7] 5.53%

CCCCn1c(CNC(=O)C(C)(C)C)nc2ccccc21
inactive: growth inhibition [1] -11.1% | growth inhibition [2] -12% | viability increase [3] -1.15% | viability [4] 98% | viability [5] 98.9% | inhibition [6] 0.25% | RAM network inhibition [7] 5.15%

COc1ccc(S(=O)(=O)Cc2ccc(C(=O)NC(C)C)o2)cc1
inactive: growth inhibition [1] -1.35% | growth inhibition [2] 0.215% | viability increase [3] 1.22% | viability [4] 108% | viability [5] 99.6% | inhibition [6] -0.2% | RAM network inhibition [7] 1.2%

COc1cccc(C2CC(c3ccc(Cl)cc3Cl)n3nc(N)nc3N2)c1 (stereo not drawn)
inactive: growth inhibition [1] -1.58% | growth inhibition [2] 18.6% | viability increase [3] 4.01% | viability [4] 90.8% | viability [5] 90.8% | inhibition [6] 1.79% | RAM network inhibition [7] 8.01%

CC1(C)CC(=O)C=C(NCCN2CCN(C(=O)Nc3ccc(Cl)cc3)CC2)C1
inactive: growth inhibition [1] -1.03% | growth inhibition [2] 5.34% | viability increase [3] 1.25% | viability [4] 99.2% | viability [5] 101% | inhibition [6] 1.35% | RAM network inhibition [7] 4.07%

CC1(C)Cc2ccccc2-c2nc(NCCO)n(-c3ccccc3)c(=O)c21
inactive: growth inhibition [1] -7.5% | growth inhibition [2] -15.2% | viability increase [3] -2.92% | viability [4] 84.8% | viability [5] 83% | inhibition [6] -0.14% | RAM network inhibition [7] 3.93%

Cc1cc(C(C)(C)C)ccc1OCCN(C)C
inactive: growth inhibition [1] -2.25% | growth inhibition [2] -9.14% | viability increase [3] 0.25% | viability [4] 94.2% | viability [5] 94.9% | inhibition [6] 1.58% | RAM network inhibition [7] 2.2%

CCOC(=O)c1ccc(N2CSC3=C(C#N)C(c4ccc(OC)cc4OC)CC(=O)N3C2)cc1 (stereo not drawn)
inactive: growth inhibition [1] 6.21% | growth inhibition [2] 24.4% | viability increase [3] -4.16% | viability [4] 92.3% | viability [5] 93.2% | inhibition [6] 2.44% | RAM network inhibition [7] 1.72%

COc1ccc(NCCNc2ccc(OC)cc2)cc1
inactive: growth inhibition [1] 5.4% | growth inhibition [2] 7.97% | viability increase [3] -0.82% | viability [4] 58.9% | viability [5] 59.5% | inhibition [6] 0.6% | RAM network inhibition [7] 6.32%

NC(=O)CSc1nc2ccccc2n1-c1ccccc1
inactive: growth inhibition [1] -9.13% | growth inhibition [2] 1.74% | viability increase [3] -0.83% | viability [4] 99% | viability [5] 97.5% | inhibition [6] 0.02% | RAM network inhibition [7] 0.62%

CN1CCN(C(=O)C2CC(=O)N(c3ccc(F)c(Cl)c3)C2)CC1 (stereo not drawn)
inactive: growth inhibition [1] -6.12% | growth inhibition [2] -6.44% | viability increase [3] -0.63% | viability [4] 96% | viability [5] 95.9% | inhibition [6] 2.12% | RAM network inhibition [7] 3.12%

COc1ccc(CN2CCCC2C(=O)Nc2ccc(OC)c(OC)c2)cc1OC (stereo not drawn)
inactive: growth inhibition [1] -5.96% | growth inhibition [2] -5.92% | viability increase [3] -2.8% | viability [4] 102% | viability [5] 97.3% | inhibition [6] 0.71% | RAM network inhibition [7] 0.26%

CCCCn1c(CNC(=O)CC)nc2ccccc21
inactive: growth inhibition [1] -4.54% | growth inhibition [2] -9.44% | viability increase [3] -2.1% | viability [4] 103% | viability [5] 102% | inhibition [6] 0.825% | RAM network inhibition [7] 1.89%

CCc1nnc(SCc2ccc(OC)c(Br)c2)n1N
inactive: growth inhibition [1] 6.13% | growth inhibition [2] -2.06% | viability increase [3] -0.5% | viability [4] 104% | viability [5] 98.9% | inhibition [6] 0.21% | RAM network inhibition [7] 2.41%

O=C(NCc1ccc2c(c1)OCO2)c1nnc(Cc2ccc(Cl)cc2)o1
inactive: growth inhibition [1] -5.43% | growth inhibition [2] 4.12% | viability increase [3] 2.05% | viability [4] 103% | viability [5] 103% | inhibition [6] 2.2% | RAM network inhibition [7] 5.48%

Cn1c2ccc(CC(=O)O)cc2c2cc(CC(=O)O)ccc21
inactive: growth inhibition [1] 1.85% | growth inhibition [2] -12.4% | viability increase [3] -3.54% | viability [4] 96.8% | viability [5] 89.7% | inhibition [6] 1.1% | RAM network inhibition [7] 0.98%

c1ccc(CNc2nc3ccccc3n3cnnc23)nc1
inactive: growth inhibition [1] -13.7% | growth inhibition [2] -8.93% | viability increase [3] -1.36% | viability [4] 105% | viability [5] 88.5% | inhibition [6] -0.44% | RAM network inhibition [7] 3.37%

CN(C)c1nc2c(c(=O)[nH]c(=O)n2C)n1Cc1ccc(F)cc1
inactive: growth inhibition [1] -2.72% | growth inhibition [2] 6.59% | viability increase [3] -0.31% | viability [4] 107% | viability [5] 100% | inhibition [6] 1.74% | RAM network inhibition [7] 2.1%
